Data on 9 compounds can be found in ChEMBL document CHEMBL1127694, “N-(acyloxyalkyl)pyridinium salts as soluble prodrugs of a potent platelet activating factor antagonist” (J Med Chem, 1994).

Data set [1] in a line: Half-life values were derived from the decay rate constant (k) by fitting the concentration and time values to the exponential decay function at pH 7. The data set is classed as ADME. Put shortly: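 Compounds at 20 μM in 25 mM K2PO4 buffer, pH 7, room temperature; aliquots taken over time and quantified by C18 reverse-phase HPLC (UV 250 nm, external calibration). t1/2 = ln(2)/k, with k from fitting concentration vs time to C = C0e^(-kt).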

A short description of data set [2]: The rate of hydrolytic cleavage in plasma was assessed by incubating compounds (30 uM) at 37 degrees Celsius with human plasma adjusted to pH 7. It is filed as ADME. The gist of the method: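 Human plasma brought to pH 7 with K2PO4 (50 mM final), compounds at 30 μM, 37 °C. Timed aliquots quenched with 2 volumes acidified acetonitrile and centrifuged. Supernatant quantified by reverse-phase HPLC at 250 nm. t1/2 from single-exponential decay fit, t1/2 = ln(2)/k.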

The test system of data set [3] is Rattus norvegicus. Put plainly: In vivo potency for inhibition of LPS-induced hypotension in rat by intra arterial (i.a.) administration. It is filed as functional. Put shortly:
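Rats recovered ≥1 h after surgery; baseline arterial pressure normalized to 100 mmHg. Compound given intraarterially in DMSO/PEG 400/45% hydroxypropyl-β-cyclodextrin/0.9% saline (2.5:20:30:47.5) 15 min before an i.a. bolus of E. coli LPS 0111:B4, 25 mg/kg in PBS pH 7.4. Pressure read every 1 min. Percent inhibition from area under the pressure–time curve versus vehicle.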

The next data set is filed under the species Oryctolagus cuniculus. The data set can be described thus: Inhibitory activity was determined in PAF-induced serotonin release from rabbit platelets. The data set is classed as functional.
Data set [4] has as its system Rattus norvegicus. The data set can be described thus: In vivo potency for complete inhibition of LPS-induced intestinal damage in rat by intravenous administration. The data set is classed as functional. The gist of the method: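 Sprague–Dawley rats, 200–225 g. Compound or vehicle (25 mM sodium acetate, pH 4) given i.v. via tail vein, then LPS 25 mg/kg 30 min later. Rats killed 30 min after LPS; luminal rinse of a 15 cm intestinal segment from the duodenum assayed for hemoglobin by hemoglobinometer against standards.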

Data set [5] deals with Rattus norvegicus. The data set can be described thus: In vivo potency for inhibition of PAF-induced cutaneous vascular permeability in rat by intravenous administration. The data set is classed as functional.

SMILES strings stand for the structures.

What is called half-life is the time needed for the level to fall by half in the phase considered. Low readings indicate rapid decline, high ones slow decline. Turning to `COC(=O)[C@@H]1CCCN1C(=O)OC[n+]1cccc([C@H]2SCc3c(C(=O)c4cn(C(=O)N(C)C)c5cc(-c6ccc(F)cc6)ccc45)ccn32)c1.[Cl-]`, the half-life in data set [1] amounted to 128 h. For the same compound, in data set [2], the half-life at 30 µM is 2.67 h.
In the same order, the values of `CN(C)C(=O)n1cc(C(=O)c2ccn3c2CS[C@@H]3c2ccc[n+](COC(=O)c3ccccc3)c2)c2ccc(-c3ccc(F)cc3)cc21.[Cl-]` are 8.5 h and 0.0167 h.
The like results for `CC(OC(=O)C(C)(C)C)[n+]1cccc([C@H]2SCc3c(C(=O)c4cn(C(=O)N(C)C)c5cc(-c6ccc(F)cc6)ccc45)ccn32)c1.[Cl-]` (stereo not given in full) were, in that order, 17.6 h and 0.518 h.
With `CN(C)C(=O)OC[n+]1cccc([C@H]2SCc3c(C(=O)c4cn(C(=O)N(C)C)c5cc(-c6ccc(F)cc6)ccc45)ccn32)c1.[Cl-]`, the half-life in data set [1] is greater than 167 h. The same compound returned a half-life at 30 µM in data set [2] greater than 10 h.
`CN(C)C(=O)n1cc(C(=O)c2ccn3c2CS[C@@H]3c2ccc[n+](COC(=O)C(C)(C)C)c2)c2ccc(-c3ccc(F)cc3)cc21.[Cl-]` returned a half-life in data set [1] of 45.3 h. The compound further registered a half-life at 30 µM in data set [2] of 0.347 h.
In turn, `CC(=O)OC[n+]1cccc([C@H]2SCc3c(C(=O)c4cn(C(=O)N(C)C)c5cc(-c6ccc(F)cc6)ccc45)ccn32)c1.[Cl-]` yielded a half-life in data set [1] of 9 h. The half-life at 30 µM in data set [2] amounted to 0.0433 h.
In the same order, the values of `Cc1oc(=O)oc1C[n+]1cccc([C@H]2SCc3c(C(=O)c4cn(C(=O)N(C)C)c5cc(-c6ccc(F)cc6)ccc45)ccn32)c1.[Cl-]` are 4.1 h and 0.0467 h.
The like results for `COC(=O)OC[n+]1cccc([C@H]2SCc3c(C(=O)c4cn(C(=O)N(C)C)c5cc(-c6ccc(F)cc6)ccc45)ccn32)c1.[Cl-]` were, in that order, 1.6 h and 0.0167 h.
Broadly, the ED50 is the dose that gives a 50% effect, or the effect in half of the subjects. Higher therefore signals weaker potency. For the compound `CN(C)C(=O)n1cc(C(=O)c2ccn3c2CS[C@@H]3c2cccnc2)c2ccc(-c3ccc(F)cc3)cc21`, the ED50 in the data set on Rattus norvegicus [3] was 0.01 mg/kg; with Rattus norvegicus [5], 0.006 mg/kg. The Kb in the data set listed under Oryctolagus cuniculus was determined as 1.1 nM. This compound also registered a Dose with Rattus norvegicus [4] of 0.1 mg/kg.
